Test results: ChEMBL document CHEMBL1135506, “Correlations between cytotoxicity and topography of some 2-arylidenebenzocycloalkanones determined by X-ray crystallography” (J Med Chem, 2002)

Columns and labels:
CCRF-CEM = assay: Inhibitory concentration against CEM T-lymphocytes; type: functional, cell-based; conditions: Homo sapiens
Method in brief: (§1)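 Murine L1210 lymphoid leukemia cells, human Molt 4/C8 T-lymphocytes and human CEM T-lymphocytes were tested up to a maximum concentration of 500 µM, and the read-out was IC50 (µM).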

[1] = Inhibitory concentration against proliferation of human Molt 4/C8 cells; type: functional, cell-based; conditions: Molt4/C8; method in brief: as §1
L1210 [2] = assay: Inhibitory activity against L1210 leukemia cells; type: functional, cell-based; conditions: Mus musculus; method in brief: as §1
P388 = assay: Inhibitory activity against Murine P388 cells; type: functional, cell-based; conditions: Mus musculus
[3] = Partition coefficient (logP); type: physicochemical; conditions: octanol/water
L1210 [4] = assay: Effect on DNA biosyntheses in leukemia L1210 cells; type: functional, cell-based; conditions: Mus musculus
Method in brief: (§2)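 L1210 cells, ~2 × 10⁵ per well, were exposed to a range of concentrations together with 0.25 µCi of [methyl-³H]deoxythymidine (DNA), [5-³H]uridine (RNA) or [3,4-³H]leucine (protein). They were incubated 20 h at 37 °C. Radioactivity in the trichloroacetic acid-insoluble fraction was then counted by liquid scintillation.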

L1210 [5] = assay: Effect on RNA biosyntheses in leukemia L1210 cells; type: functional, cell-based; conditions: Mus musculus; method in brief: as §2
L1210 [6] = assay: Effect on proliferation of leukemia L1210 cells; type: functional, cell-based; conditions: Mus musculus; method in brief: as §1
L1210 [7] = assay: Effect on protein biosyntheses in leukemia L1210 cells; type: functional, cell-based; conditions: Mus musculus; method in brief: as §2

SMILES: O=C1/C(=C/c2ccccc2F)Cc2ccccc21
- IC50 (CCRF-CEM): 47.1 µM
- IC50 [1]: 54.2 µM
- IC50 (L1210 [2]): 150 µM
- IC50 (P388): 31.7 µM

SMILES: COc1ccc(/C=C/C(=O)c2ccccc2)cc1 [4-METHOXY CHALCONE]
- IC50 (CCRF-CEM): 33.5 µM
- IC50 [1]: 30 µM
- IC50 (L1210 [2]): 50.4 µM
- IC50 (P388): 10.6 µM

SMILES: COc1cc(/C=C2\CCc3ccccc3C2=O)cc(OC)c1OC
- IC50 (CCRF-CEM): 7.04 µM
- IC50 [1]: 8.28 µM
- IC50 (L1210 [2]): 31.2 µM
- IC50 (P388): 6.72 µM

SMILES: COc1ccc(/C=C2\CCc3ccccc3C2=O)cc1OC
- IC50 (CCRF-CEM): 8.56 µM
- IC50 [1]: 11.6 µM
- IC50 (L1210 [2]): 42 µM
- IC50 (P388): 5.69 µM

SMILES: COc1ccc(/C=C2\CCCc3ccccc3C2=O)cc1OC
- logP [3]: 4.13
- IC50 (CCRF-CEM): 28 µM
- IC50 [1]: > 20 µM
- IC50 (L1210 [2]): > 100 µM
- IC50 (P388): 8.19 µM

SMILES: COc1ccccc1/C=C1\CCCc2ccccc2C1=O
- logP [3]: 4.69
- IC50 (CCRF-CEM): 28.9 µM
- IC50 [1]: 37.1 µM
- IC50 (L1210 [2]): 46.1 µM
- IC50 (P388): 18 µM

SMILES: O=C1/C(=C/c2ccc(Cl)c(Cl)c2)Cc2ccccc21
- IC50 (CCRF-CEM): 397 µM
- IC50 [1]: > 500 µM
- IC50 (L1210 [2]): > 500 µM
- IC50 (P388): 25 µM

SMILES: COc1cccc(/C=C2\CCCc3ccccc3C2=O)c1OC
- logP [3]: 4.54
- IC50 (CCRF-CEM): 142 µM
- IC50 [1]: > 500 µM
- IC50 (L1210 [2]): > 500 µM
- IC50 (P388): 8.58 µM

SMILES: O=C1/C(=C/c2ccccc2[N+](=O)[O-])Cc2ccccc21
- IC50 (CCRF-CEM): 3.53 µM
- IC50 [1]: 2.54 µM
- IC50 (L1210 [4]): 14.7 µM
- IC50 (L1210 [5]): 11.7 µM
- IC50 (L1210 [6]): 7.61 µM
- IC50 (L1210 [7]): 17.2 µM
- IC50 (L1210 [2]): 7.61 µM
- IC50 (P388): 0.74 µM

SMILES: O=C1/C(=C/c2ccccc2[N+](=O)[O-])CCCc2ccccc21
- logP [3]: 4.07
- IC50 (CCRF-CEM): 16.2 µM
- IC50 [1]: 40 µM
- IC50 (L1210 [2]): 47 µM
- IC50 (P388): 36.5 µM

SMILES: Cc1ccccc1/C=C1\CCc2ccccc2C1=O
- IC50 (CCRF-CEM): 43.2 µM
- IC50 [1]: 41.4 µM
- IC50 (L1210 [2]): 50.2 µM
- IC50 (P388): 17.7 µM

SMILES: COc1cc(/C=C2\CCCc3ccccc3C2=O)cc(OC)c1OC
- logP [3]: 4.29
- IC50 (CCRF-CEM): 11.7 µM
- IC50 [1]: 23.1 µM
- IC50 (L1210 [2]): 35.8 µM
- IC50 (P388): 8.68 µM

SMILES: Cc1ccccc1/C=C1\Cc2ccccc2C1=O
- IC50 (CCRF-CEM): 56.5 µM
- IC50 [1]: 154 µM
- IC50 (L1210 [2]): 208 µM
- IC50 (P388): 23.9 µM

SMILES: COc1ccc(/C=C2\CCCc3ccccc3C2=O)c(OC)c1
- logP [3]: 5.01
- IC50 (CCRF-CEM): 48.4 µM
- IC50 [1]: 71.4 µM
- IC50 (L1210 [2]): 12.4 µM
- IC50 (P388): 7.82 µM

SMILES: O=C1/C(=C/c2ccc(Cl)cc2Cl)CCc2ccccc21
- IC50 (CCRF-CEM): 8.73 µM
- IC50 [1]: 28.4 µM
- IC50 (L1210 [2]): 34.4 µM
- IC50 (P388): 17.2 µM

SMILES: COc1ccc(/C=C2\Cc3ccccc3C2=O)c(OC)c1
- IC50 (CCRF-CEM): 87.1 µM
- IC50 [1]: 48.5 µM
- IC50 (L1210 [2]): 14 µM
- IC50 (P388): 13 µM

SMILES: O=C1/C(=C/c2ccccc2F)CCCc2ccccc21
- logP [3]: 4.55
- IC50 (CCRF-CEM): 28.2 µM
- IC50 [1]: 42.1 µM
- IC50 (L1210 [2]): 60.4 µM
- IC50 (P388): 13.2 µM

SMILES: O=C1/C(=C/c2ccccc2Cl)Cc2ccccc21
- IC50 (CCRF-CEM): 57 µM
- IC50 [1]: 128 µM
- IC50 (L1210 [2]): 152 µM
- IC50 (P388): 26.5 µM

SMILES: O=C1/C(=C/c2ccccc2Br)CCc2ccccc21
- IC50 (CCRF-CEM): 25.4 µM
- IC50 [1]: 36.8 µM
- IC50 (L1210 [2]): 33.4 µM
- IC50 (P388): 19.7 µM

SMILES: O=C1/C(=C/c2ccc(Cl)c(Cl)c2)CCCc2ccccc21
- logP [3]: 5.71
- IC50 (CCRF-CEM): 11.8 µM
- IC50 [1]: 18.2 µM
- IC50 (L1210 [2]): 45.7 µM
- IC50 (P388): 12.2 µM

SMILES: O=C1/C(=C/c2ccccc2Br)CCCc2ccccc21
- logP [3]: 5.04
- IC50 (CCRF-CEM): 32.1 µM
- IC50 [1]: 38.4 µM
- IC50 (L1210 [2]): 37 µM
- IC50 (P388): 19.8 µM

SMILES: N[C@@H](Cc1ccc(N(CCCl)CCCl)cc1)C(=O)O
- IC50 (L1210 [4]): > 100 µM
- IC50 (L1210 [5]): > 100 µM

SMILES: O=C1/C(=C/c2ccccc2Br)Cc2ccccc21
- IC50 (CCRF-CEM): 46.8 µM
- IC50 [1]: 95.4 µM
- IC50 (L1210 [2]): 64.2 µM
- IC50 (P388): > 50 µM

SMILES: O=C1/C(=C/c2ccc(Cl)cc2Cl)CCCc2ccccc21
- logP [3]: 5.65
- IC50 (CCRF-CEM): 407 µM
- IC50 [1]: > 500 µM
- IC50 (L1210 [2]): > 500 µM
- IC50 (P388): 14 µM

SMILES: O=C1/C(=C/c2ccccc2[N+](=O)[O-])CCc2ccccc21
- IC50 (CCRF-CEM): 7.22 µM
- IC50 [1]: 8.12 µM
- IC50 (L1210 [2]): 10.8 µM
- IC50 (P388): 12.6 µM

SMILES: O=C1/C(=C/c2ccccc2Cl)CCc2ccccc21
- IC50 (CCRF-CEM): 8.8 µM
- IC50 [1]: 29.6 µM
- IC50 (L1210 [2]): 30 µM
- IC50 (P388): 17.5 µM

SMILES: O=C(/C=C/c1ccccc1[N+](=O)[O-])c1ccccc1
- IC50 (CCRF-CEM): 8.6 µM
- IC50 [1]: 8.38 µM
- IC50 (L1210 [2]): 30.4 µM
- IC50 (P388): 3.74 µM

SMILES: O=C1/C(=C/c2ccccc2F)CCc2ccccc21
- IC50 (CCRF-CEM): 20.8 µM
- IC50 [1]: 36 µM
- IC50 (L1210 [2]): 22.8 µM
- IC50 (P388): 21.8 µM

SMILES: COc1ccccc1/C=C1\Cc2ccccc2C1=O
- IC50 (CCRF-CEM): 58.2 µM
- IC50 [1]: 308 µM
- IC50 (L1210 [4]): 407 µM
- IC50 (L1210 [5]): 292 µM
- IC50 (L1210 [6]): 170 µM
- IC50 (L1210 [7]): 167 µM
- IC50 (L1210 [2]): 170 µM
- IC50 (P388): 28.4 µM

SMILES: COc1ccccc1/C=C/C(=O)c1ccccc1
- IC50 (CCRF-CEM): 8.56 µM
- IC50 [1]: 8.45 µM
- IC50 (L1210 [2]): 64.4 µM
- IC50 (P388): 15.9 µM

SMILES: COc1cccc(/C=C/C(=O)c2ccccc2)c1
- IC50 (CCRF-CEM): 8.55 µM
- IC50 [1]: 7.94 µM
- IC50 (L1210 [2]): 45.1 µM
- IC50 (P388): 9.75 µM

SMILES: O=C1/C(=C/c2ccccc2Cl)CCCc2ccccc21
- logP [3]: 5.04
- IC50 (CCRF-CEM): 18.4 µM
- IC50 [1]: 37.1 µM
- IC50 (L1210 [2]): 42.3 µM
- IC50 (P388): 12.7 µM

SMILES: COc1cc(/C=C2\Cc3ccccc3C2=O)cc(OC)c1OC
- IC50 (CCRF-CEM): > 500 µM
- IC50 [1]: > 500 µM
- IC50 (L1210 [2]): > 500 µM
- IC50 (P388): > 50 µM

SMILES: COc1ccccc1/C=C1\CCc2ccccc2C1=O
- IC50 (CCRF-CEM): 12.6 µM
- IC50 [1]: 31.3 µM
- IC50 (L1210 [2]): 40.5 µM
- IC50 (P388): 17.5 µM

SMILES: Cc1ccccc1/C=C1\CCCc2ccccc2C1=O
- logP [3]: 4.92
- IC50 (CCRF-CEM): 43.2 µM
- IC50 [1]: 36.2 µM
- IC50 (L1210 [2]): 61.2 µM
- IC50 (P388): 15.2 µM

SMILES: O=C(/C=C/c1cccc([N+](=O)[O-])c1)c1ccccc1
- IC50 (CCRF-CEM): 8.9 µM
- IC50 [1]: 8.53 µM
- IC50 (L1210 [2]): 82.9 µM
- IC50 (P388): 15.3 µM

SMILES: COc1cccc(/C=C2\CCc3ccccc3C2=O)c1OC
- IC50 (CCRF-CEM): 28.7 µM
- IC50 [1]: 41.3 µM
- IC50 (L1210 [2]): 38.2 µM
- IC50 (P388): 12.3 µM

SMILES: O=C(/C=C/c1ccc([N+](=O)[O-])cc1)c1ccccc1
- IC50 (CCRF-CEM): 13.8 µM
- IC50 [1]: 8.32 µM
- IC50 (L1210 [2]): 59.1 µM
- IC50 (P388): 7.58 µM

SMILES: COc1ccc(/C=C2\Cc3ccccc3C2=O)cc1OC
- IC50 (CCRF-CEM): 286 µM
- IC50 [1]: 468 µM
- IC50 (L1210 [2]): 264 µM
- IC50 (P388): 23.9 µM

SMILES: O=C1/C(=C/c2ccc(Cl)cc2Cl)Cc2ccccc21
- IC50 (CCRF-CEM): > 500 µM
- IC50 [1]: > 500 µM
- IC50 (L1210 [2]): > 500 µM
- IC50 (P388): > 50 µM

SMILES: O=C1/C(=C/c2ccc(Cl)c(Cl)c2)CCc2ccccc21
- IC50 (CCRF-CEM): 9.77 µM
- IC50 [1]: 28.6 µM
- IC50 (L1210 [2]): 210 µM
- IC50 (P388): 13.1 µM

SMILES: COc1cccc(/C=C2\Cc3ccccc3C2=O)c1OC
- IC50 (CCRF-CEM): 37.6 µM
- IC50 [1]: 53 µM
- IC50 (L1210 [2]): 214 µM
- IC50 (P388): 28.7 µM

SMILES: COc1ccc(/C=C2\CCc3ccccc3C2=O)c(OC)c1
- IC50 (CCRF-CEM): 1.88 µM
- IC50 [1]: 1.69 µM
- IC50 (L1210 [2]): 7.98 µM
- IC50 (P388): 2.61 µM
